From ChEMBL document CHEMBL1765020, “Synthesis and structure-affinity relationships of novel dibenzylideneacetone derivatives as probes for β-amyloid plaques” (J Med Chem, 2011)

Columns and labels:
Brain [1] = assay: Ratio of drug uptake in ddY mouse brain at 1 uCi/100 uL, iv after 2 mins to drug uptake in ddY mouse brain at 1 uCi/100 uL, iv after 60 mins; type: ADME, organism-based; details: in vivo
Outline: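 Normal female ddY mice (5 weeks) received the radiotracer iv, and brain uptake (% ID/g, n = 4) was measured by gamma counting at 2 and 60 min. The index is brain uptake at 2 min divided by brain uptake at 60 min.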

[2] = Partition coefficient, log D of the compound; type: physicochemical; details: octanol/water
Outline: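 Radiotracer partitioned between n-octanol and PBS: vortexed 3 min at room temperature, centrifuged 5 min at 3000 rpm. Weighed samples of the octanol (100 μL) and buffer (500 μL) layers were counted. log D is the log of the ratio of counts per gram, octanol versus PBS.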

Blood [3] = assay: Biodistribution in ddY mouse blood at 1 uCi/100 uL, iv after 2 mins by gamma counting; type: ADME, organism-based; details: in vivo
Outline: (§1)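 Normal female ddY mice (5 weeks, about 20 g; n = 4 per group) received radiotracer iv. Organs were removed and weighed at 2–120 min and counted in a γ-counter. Percent dose per gram of wet tissue was calculated against diluted aliquots of the injected material and reported as mean ± SD.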

Brain [4] = assay: Biodistribution in ddY mouse brain at 1 uCi/100 uL, iv after 2 mins by gamma counting; type: ADME, organism-based; details: in vivo; outline: as §1
Heart [5] = assay: Biodistribution in ddY mouse heart at 1 uCi/100 uL, iv after 2 mins by gamma counting; type: ADME, organism-based; details: in vivo; outline: as §1
Liver [6] = assay: Biodistribution in ddY mouse liver at 1 uCi/100 uL, iv after 2 mins by gamma counting; type: ADME, organism-based; details: in vivo
Spleen [7] = assay: Biodistribution in ddY mouse spleen at 1 uCi/100 uL, iv after 2 mins by gamma counting; type: ADME, organism-based; details: in vivo
Lung [8] = assay: Biodistribution in ddY mouse lung at 1 uCi/100 uL, iv after 2 mins by gamma counting; type: ADME, organism-based; details: in vivo
Kidney [9] = assay: Biodistribution in ddY mouse kidney at 1 uCi/100 uL, iv after 2 mins by gamma counting; type: ADME, organism-based; details: in vivo; outline: as §1
Stomach [10] = assay: Biodistribution in ddY mouse stomach at 1 uCi/100 uL, iv after 2 mins by gamma counting; type: ADME, organism-based; details: in vivo
Intestine [11] = assay: Biodistribution in ddY mouse intestine at 1 uCi/100 uL, iv after 2 mins by gamma counting; type: ADME, organism-based; details: in vivo; outline: as §1
Thyroid gland [12] = assay: Biodistribution in ddY mouse thyroid at 1 uCi/100 uL, iv after 2 mins by gamma counting; type: ADME, organism-based; details: in vivo
Blood [13] = assay: Biodistribution in ddY mouse blood at 1 uCi/100 uL, iv after 15 mins by gamma counting; type: ADME, organism-based; details: in vivo, 0.25 h; outline: as §1
Brain [14] = assay: Biodistribution in ddY mouse brain at 1 uCi/100 uL, iv after 15 mins by gamma counting; type: ADME, organism-based; details: in vivo, 0.25 h; outline: as §1
Heart [15] = assay: Biodistribution in ddY mouse heart at 1 uCi/100 uL, iv after 15 mins by gamma counting; type: ADME, organism-based; details: in vivo, 0.25 h; outline: as §1
Liver [16] = assay: Biodistribution in ddY mouse liver at 1 uCi/100 uL, iv after 15 mins by gamma counting; type: ADME, organism-based; details: in vivo, 0.25 h
Spleen [17] = assay: Biodistribution in ddY mouse spleen at 1 uCi/100 uL, iv after 15 mins by gamma counting; type: ADME, organism-based; details: in vivo, 0.25 h
Lung [18] = assay: Biodistribution in ddY mouse lung at 1 uCi/100 uL, iv after 15 mins by gamma counting; type: ADME, organism-based; details: in vivo, 0.25 h
Kidney [19] = assay: Biodistribution in ddY mouse kidney at 1 uCi/100 uL, iv after 15 mins by gamma counting; type: ADME, organism-based; details: in vivo, 0.25 h; outline: as §1
Stomach [20] = assay: Biodistribution in ddY mouse stomach at 1 uCi/100 uL, iv after 15 mins by gamma counting; type: ADME, organism-based; details: in vivo, 0.25 h
Intestine [21] = assay: Biodistribution in ddY mouse intestine at 1 uCi/100 uL, iv after 15 mins by gamma counting; type: ADME, organism-based; details: in vivo, 0.25 h; outline: as §1
Thyroid gland [22] = assay: Biodistribution in ddY mouse thyroid at 1 uCi/100 uL, iv after 15 mins by gamma counting; type: ADME, organism-based; details: in vivo, 0.25 h
Blood [23] = assay: Biodistribution in ddY mouse blood at 1 uCi/100 uL, iv after 30 mins by gamma counting; type: ADME, organism-based; details: in vivo, 0.5 h; outline: as §1
Brain [24] = assay: Biodistribution in ddY mouse brain at 1 uCi/100 uL, iv after 30 mins by gamma counting; type: ADME, organism-based; details: in vivo, 0.5 h; outline: as §1
Heart [25] = assay: Biodistribution in ddY mouse heart at 1 uCi/100 uL, iv after 30 mins by gamma counting; type: ADME, organism-based; details: in vivo, 0.5 h; outline: as §1
Liver [26] = assay: Biodistribution in ddY mouse liver at 1 uCi/100 uL, iv after 30 mins by gamma counting; type: ADME, organism-based; details: in vivo, 0.5 h
Spleen [27] = assay: Biodistribution in ddY mouse spleen at 1 uCi/100 uL, iv after 30 mins by gamma counting; type: ADME, organism-based; details: in vivo, 0.5 h
Lung [28] = assay: Biodistribution in ddY mouse lung at 1 uCi/100 uL, iv after 30 mins by gamma counting; type: ADME, organism-based; details: in vivo, 0.5 h
Kidney [29] = assay: Biodistribution in ddY mouse kidney at 1 uCi/100 uL, iv after 30 mins by gamma counting; type: ADME, organism-based; details: in vivo, 0.5 h
Stomach [30] = assay: Biodistribution in ddY mouse stomach at 1 uCi/100 uL, iv after 30 mins by gamma counting; type: ADME, organism-based; details: in vivo, 0.5 h
Intestine [31] = assay: Biodistribution in ddY mouse intestine at 1 uCi/100 uL, iv after 30 mins by gamma counting; type: ADME, organism-based; details: in vivo, 0.5 h; outline: as §1
Thyroid gland [32] = assay: Biodistribution in ddY mouse thyroid at 1 uCi/100 uL, iv after 30 mins by gamma counting; type: ADME, organism-based; details: in vivo, 0.5 h
Blood [33] = assay: Biodistribution in ddY mouse blood at 1 uCi/100 uL, iv after 60 mins by gamma counting; type: ADME, organism-based; details: in vivo, 1 h; outline: as §1
Brain [34] = assay: Biodistribution in ddY mouse brain at 1 uCi/100 uL, iv after 60 mins by gamma counting; type: ADME, organism-based; details: in vivo, 1 h; outline: as §1
Heart [35] = assay: Biodistribution in ddY mouse heart at 1 uCi/100 uL, iv after 60 mins by gamma counting; type: ADME, organism-based; details: in vivo, 1 h; outline: as §1
Liver [36] = assay: Biodistribution in ddY mouse liver at 1 uCi/100 uL, iv after 60 mins by gamma counting; type: ADME, organism-based; details: in vivo, 1 h
Spleen [37] = assay: Biodistribution in ddY mouse spleen at 1 uCi/100 uL, iv after 60 mins by gamma counting; type: ADME, organism-based; details: in vivo, 1 h
Lung [38] = assay: Biodistribution in ddY mouse lung at 1 uCi/100 uL, iv after 60 mins by gamma counting; type: ADME, organism-based; details: in vivo, 1 h
Kidney [39] = assay: Biodistribution in ddY mouse kidney at 1 uCi/100 uL, iv after 60 mins by gamma counting; type: ADME, organism-based; details: in vivo, 1 h
Stomach [40] = assay: Biodistribution in ddY mouse stomach at 1 uCi/100 uL, iv after 60 mins by gamma counting; type: ADME, organism-based; details: in vivo, 1 h
Intestine [41] = assay: Biodistribution in ddY mouse intestine at 1 uCi/100 uL, iv after 60 mins by gamma counting; type: ADME, organism-based; details: in vivo, 1 h; outline: as §1
Thyroid gland [42] = assay: Biodistribution in ddY mouse thyroid at 1 uCi/100 uL, iv after 60 mins by gamma counting; type: ADME, organism-based; details: in vivo, 1 h
Blood [43] = assay: Biodistribution in ddY mouse blood at 1 uCi/100 uL, iv after 120 mins by gamma counting; type: ADME, organism-based; details: in vivo, 2 h; outline: as §1
Brain [44] = assay: Biodistribution in ddY mouse brain at 1 uCi/100 uL, iv after 120 mins by gamma counting; type: ADME, organism-based; details: in vivo, 2 h; outline: as §1
Heart [45] = assay: Biodistribution in ddY mouse heart at 1 uCi/100 uL, iv after 120 mins by gamma counting; type: ADME, organism-based; details: in vivo, 2 h; outline: as §1
Liver [46] = assay: Biodistribution in ddY mouse liver at 1 uCi/100 uL, iv after 120 mins by gamma counting; type: ADME, organism-based; details: in vivo, 2 h
Spleen [47] = assay: Biodistribution in ddY mouse spleen at 1 uCi/100 uL, iv after 120 mins by gamma counting; type: ADME, organism-based; details: in vivo, 2 h
Lung [48] = assay: Biodistribution in ddY mouse lung at 1 uCi/100 uL, iv after 120 mins by gamma counting; type: ADME, organism-based; details: in vivo, 2 h
Kidney [49] = assay: Biodistribution in ddY mouse kidney at 1 uCi/100 uL, iv after 120 mins by gamma counting; type: ADME, organism-based; details: in vivo, 2 h; outline: as §1
Stomach [50] = assay: Biodistribution in ddY mouse stomach at 1 uCi/100 uL, iv after 120 mins by gamma counting; type: ADME, organism-based; details: in vivo, 2 h
Intestine [51] = assay: Biodistribution in ddY mouse intestine at 1 uCi/100 uL, iv after 120 mins by gamma counting; type: ADME, organism-based; details: in vivo, 2 h; outline: as §1
Thyroid gland [52] = assay: Biodistribution in ddY mouse thyroid at 1 uCi/100 uL, iv after 120 mins by gamma counting; type: ADME, organism-based; details: in vivo, 2 h

**Q.** What does the source list for CNc1ccc(/C=C/C(=O)/C=C/c2ccc([125I])cc2)cc1?
**A.** Ratio (Brain [1]): 6.59; logD [2]: 3.55; Drug uptake (Blood [3]): 7.48 % ID/g; Drug uptake (Brain [4]): 4.68 % ID/g; Drug uptake (Heart [5]): 8.11 % ID/g; Drug uptake (Liver [6]): 39.22 % ID/g; Drug uptake (Spleen [7]): 4.57 % ID/g; Drug uptake (Lung [8]): 9.67 % ID/g; Drug uptake (Kidney [9]): 14.73 % ID/g; Drug uptake (Stomach [10]): 3.26 % ID/organ; Drug uptake (Intestine [11]): 3.53 % ID/g; Drug uptake (Thyroid gland [12]): 18.2 % ID/g; Drug uptake (Blood [13]): 6.02 % ID/g; Drug uptake (Brain [14]): 2.62 % ID/g; Drug uptake (Heart [15]): 4.14 % ID/g; Drug uptake (Liver [16]): 40.83 % ID/g; Drug uptake (Spleen [17]): 3.36 % ID/g; Drug uptake (Lung [18]): 7.42 % ID/g; Drug uptake (Kidney [19]): 16.49 % ID/g; Drug uptake (Stomach [20]): 3.82 % ID/organ; Drug uptake (Intestine [21]): 10.33 % ID/g; Drug uptake (Thyroid gland [22]): 28.09 % ID/g; Drug uptake (Blood [23]): 4.84 % ID/g; Drug uptake (Brain [24]): 1.38 % ID/g; Drug uptake (Heart [25]): 3.29 % ID/g; Drug uptake (Liver [26]): 23.88 % ID/g; Drug uptake (Spleen [27]): 2.22 % ID/g; Drug uptake (Lung [28]): 6.18 % ID/g; Drug uptake (Kidney [29]): 15.54 % ID/g; Drug uptake (Stomach [30]): 3.17 % ID/organ; Drug uptake (Intestine [31]): 13.19 % ID/g; Drug uptake (Thyroid gland [32]): 27.78 % ID/g; Drug uptake (Blood [33]): 3.35 % ID/g; Drug uptake (Brain [34]): 0.71 % ID/g; Drug uptake (Heart [35]): 1.74 % ID/g; Drug uptake (Liver [36]): 22.63 % ID/g; Drug uptake (Spleen [37]): 1.52 % ID/g; Drug uptake (Lung [38]): 3.5 % ID/g; Drug uptake (Kidney [39]): 10.46 % ID/g; Drug uptake (Stomach [40]): 3.34 % ID/organ; Drug uptake (Intestine [41]): 23.62 % ID/g; Drug uptake (Thyroid gland [42]): 23.96 % ID/g; Drug uptake (Blood [43]): 4.46 % ID/g; Drug uptake (Brain [44]): 0.54 % ID/g; Drug uptake (Heart [45]): 1.91 % ID/g; Drug uptake (Liver [46]): 27.83 % ID/g; Drug uptake (Spleen [47]): 1.23 % ID/g; Drug uptake (Lung [48]): 3.9 % ID/g; Drug uptake (Kidney [49]): 13.43 % ID/g; Drug uptake (Stomach [50]): 4.49 % ID/organ; Drug uptake (Intestine [51]): 41.29 % ID/g; Drug uptake (Thyroid gland [52]): 72.93 % ID/g
